According to ChEMBL document CHEMBL1127561, “Novel spirosuccinimide aldose reductase inhibitors derived from isoquinoline-1,3-diones: 2-[(4-bromo-2-fluorophenyl)methyl]-6- fluorospiro[isoquinoline-4(1H),3'-pyrrolidine]-1,2',3,5'(2H)-tetrone and congeners. 1” (J Med Chem, 1994):
pIC50: −log10 of the molar value. Blank lines part the entries; values can stand above or below the compound they belong to. Activity calls are given as the source filed them. The calls are words filed in the database; no cut-off is given here.

Columns and labels:
[1] = Half-life In vitro; format: ADME
Rattus norvegicus [2] = organism: Rattus norvegicus; assay: Percentage Inhibition of galactitol accumulation in the sciatic nerve of rats
[3] = molecular target: T1, Aldo-keto reductase family 1 member B1 (Bos taurus, UniProt P16116); assay: In vitro inhibition of aldose reductase activity in a partially purified bovine lens preparation
Rattus norvegicus [4] = assay: Percentage Inhibition of galactitol accumulation in the sciatic nerve of rats fed with the dose of 0.6 mg/kg/day; format: functional
Summary of the method: (§1)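 Male Sprague-Dawley rats (70-90 g), six per group, fed 20% galactose chow with compound in the diet for 4 days; glucose-fed controls. After a 3-h fast, lens or sciatic nerve galactitol was measured as nmol/mg wet weight. Percent inhibition vs galactose-fed controls, mean ± SEM; ANOVA with Dunnett's test.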

[5] = molecular target: Aldo-keto reductase family 1 member B1 (Bos taurus) (UniProt P16116); assay: Inhibition of aldose reductase activity in a partially purified bovine lens preparation at 4*10e-8 M
Summary of the method: (§2)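 Partially purified bovine lens aldose reductase (ammonium sulfate fractionation). NADPH oxidation read at 340 nm, 37 °C, in 30 mM sodium phosphate pH 6.2, 0.2 M LiSO4, […], 1% DMSO. Enzyme was preincubated with inhibitor for 5 min, then the reaction was started with 5 mM DL-glyceraldehyde. Duplicates; IC50 from linear regression of log concentration vs percent inhibition.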

[6] = molecular target: Aldo-keto reductase family 1 member B1 (Bos taurus) (UniProt P16116); assay: Inhibition of aldose reductase activity in a partially purified bovine lens preparation at 10e-7 M; summary of the method: as §2
[7] = Log P value by using Octanol / pH 7.4 buffer; format: physicochemical
Summary of the method: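 Partition measured between octanol and pH 7.4 buffer.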

Rattus norvegicus [8] = assay: Percentage Inhibition of galactitol accumulation in the sciatic nerve of rats fed with the dose of 1.0 mg/kg/day; format: functional; summary of the method: as §1
[9] = molecular target: T1, Aldo-keto reductase family 1 member B1; assay: In vitro inhibition of aldose reductase activity in a partially purified bovine lens preparation at 4*10e-8 M; NS=Not significant; summary of the method: as §2
[10] = molecular target: T1, Aldo-keto reductase family 1 member B1; assay: Compound was evaluated In vitro for inhibition of aldose reductase activity in a partially purified bovine lens preparation at 10e-7 M; NS=Not significant; summary of the method: as §2
Rattus norvegicus [11] = assay: Percentage Inhibition of galactitol accumulation in the sciatic nerve of rats fed with the dose of 0.5 mg/kg/day; format: functional; summary of the method: as §1
Rattus norvegicus [12] = assay: Percentage Inhibition of galactitol accumulation in the lens of rats fed with the dose of 1.1 mg/kg/day; format: functional; details: Lens of camera-type eye; summary of the method: as §1
Rattus norvegicus [13] = assay: Percentage Inhibition of galactitol accumulation in the sciatic nerve of rats fed with the dose of 1.1 mg/kg/day (values are mean of six animals, p<0.01); format: functional; summary of the method: as §1
Rattus norvegicus [14] = assay: Percentage Inhibition of galactitol accumulation in the lens of rats fed with the dose of 3.0 mg/kg/day; format: functional; details: Lens of camera-type eye; summary of the method: as §1
Rattus norvegicus [15] = assay: Percentage Inhibition of galactitol accumulation in the sciatic nerve of rats fed with the dose of 0.8 mg/kg/day; format: functional; summary of the method: as §1
Rattus norvegicus [16] = organism: Rattus norvegicus; assay: Dose at which the tissue level of polyol accumulation was reduced by 50% was evaluated for galactosemic rat in sciatic nerve; format: functional
Summary of the method: (§3)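 Male Sprague-Dawley rats (70-90 g, six per group) fed chow with 20% galactose and compound in the diet for 4 or 14 days. After a 3-h fast, lens and sciatic nerve were removed and frozen, and galactitol was quantitated in nmol/mg wet weight. ED50 from nonlinear regression of log dose vs tissue polyol.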

Rattus norvegicus [17] = organism: Rattus norvegicus; assay: Dose at which the tissue level of polyol accumulation was reduced by 50% was evaluated for STZ diabetic rat in sciatic nerve; format: functional
Summary of the method: (§4)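 Male Sprague-Dawley rats (200-250 g, 12 per group) made diabetic with streptozocin 60 mg/kg iv in cold 0.03 M citrate pH 4.5; plasma glucose kept between 300 and 550 mg/dl. Compound was suspended in 2% Tween 80/saline and gavaged daily for 14 days. On day 15, RBC, lens and sciatic nerve polyol was measured. ED50 by nonlinear regression of log dose.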

Rattus norvegicus [18] = organism: Rattus norvegicus; assay: Dose at which the tissue level of polyol accumulation was reduced by 50% was evaluated for galactosemic rat in lens; format: functional; details: Lens of camera-type eye; summary of the method: as §3
Rattus norvegicus [19] = assay: Percentage Inhibition of galactitol accumulation in the lens of rats fed with the dose of 0.8 mg/kg/day; NS=Not significant; format: functional, organism-based; details: Lens of camera-type eye; summary of the method: as §1
Rattus norvegicus [20] = organism: Rattus norvegicus; assay: Dose at which the tissue level of polyol accumulation was reduced by 50% was evaluated for 14 days in RBC; format: functional; details: 336 h; summary of the method: as §4
Rattus norvegicus [21] = assay: Percentage Inhibition of galactitol accumulation in the lens of rats fed with the dose of 4.0 mg/kg/day; NS=Not significant; format: functional, organism-based; details: Lens of camera-type eye; summary of the method: as §1
Rattus norvegicus [22] = organism: Rattus norvegicus; assay: Dose at which the tissue level of polyol accumulation was reduced by 50% was evaluated for 4 days in sciatic nerve; format: functional; details: 96 h; summary of the method: as §3
[23] = Compound was evaluated In vitro for inhibition of aldose reductase activity by 50% in rat RBC
Summary of the method: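 Rat (or dog) red blood cells from fasted male Sprague-Dawley rats (150-170 g, EDTA, aortic arch) or pooled beagle blood; 1 mL packed cells in 2 mL HBSS with 10 mM galactose plus inhibitor 1 to 5×10^-8 M, 3 h, 95% air/5% CO2, shaken. Erythrocyte galactitol measured; IC50 mean ± SD of three to six replicate experiments.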

Rattus norvegicus [24] = assay: Percentage Inhibition of galactitol accumulation in the sciatic nerve of rats fed with the dose of 4.0 mg/kg/day; format: functional; details: read-out: Inhibition; summary of the method: as §1
Rattus norvegicus [25] = organism: Rattus norvegicus; assay: Dose at which the tissue level of polyol accumulation was reduced by 50% was evaluated for 4 days in lens; format: functional; details: Lens of camera-type eye, 96 h; summary of the method: as §3
Rattus norvegicus [26] = organism: Rattus norvegicus; assay: Dose at which the tissue level of polyol accumulation was reduced by 50% was evaluated for 14 days in sciatic nerve; format: functional; summary of the method: as §3
Rattus norvegicus [27] = assay: Percentage Inhibition of galactitol accumulation in the lens of rats fed with the dose of 0.6 mg/kg/day; NS=no significant; format: functional, organism-based; details: Lens of camera-type eye; summary of the method: as §1
Rattus norvegicus [28] = organism: Rattus norvegicus; assay: Dose at which the tissue level of polyol accumulation was reduced by 50% was evaluated for 12 days in sciatic nerve; format: functional; details: 288 h
Rattus norvegicus [29] = organism: Rattus norvegicus; assay: Dose at which the tissue level of polyol accumulation was reduced by 50% was evaluated for 12 days in lens; format: functional; details: Lens of camera-type eye, 288 h
Rattus norvegicus [30] = assay: Percentage Inhibition of galactitol accumulation in the lens of rats fed with the dose of 0.9 mg/kg/day; format: functional; details: Lens of camera-type eye; summary of the method: as §1
Rattus norvegicus [31] = assay: Percentage Inhibition of galactitol accumulation in the sciatic nerve of rats fed with the dose of 0.9 mg/kg/day; format: functional; summary of the method: as §1
[32] = Rattus norvegicus, Sciatic nerve, 336 h, read-out: ED50

Compound: O=C1CC2(C(=O)N1)C(=O)N(Cc1ccc(Br)cc1F)C(=O)c1ccc(Cl)cc12 (stereo not given)
inhibition in vivo at 0.6 mg/kg/day (Rattus norvegicus [4]): 29% | pIC50 [3]: 7.52

Compound: O=C1CC2(C(=O)N1)C(=O)N(Cc1ccc(Br)cc1F)C(=O)c1ccccc12 (stereo not given)
inhibition in vivo at 0.8 mg/kg/day (Rattus norvegicus [15]): 88% | inhibition in vivo at 0.5 mg/kg/day (Rattus norvegicus [11]): 82% | logD [7]: 2.74 | ED50 (Rattus norvegicus [16]): 0.3 mg/kg/day | ED50 (Rattus norvegicus [17]): 0.07 mg/kg/day | ED50 (Rattus norvegicus [18]): ~10 mg/kg/day | inhibition (Rattus norvegicus [19]): inactive

Compound: O=C1C[C@@]2(C(=O)N1)C(=O)N(Cc1ccc(Br)cc1F)C(=O)c1ccccc12
inhibition in vivo at 0.5 mg/kg/day (Rattus norvegicus [11]): 83% | half-life [1]: 240 min | pIC50 [3]: 8.01

Compound: O=C1CC2(C(=O)N1)C(=O)N(Cc1nc3cc(C(F)(F)F)ccc3s1)C(=O)c1ccc(F)cc12 (stereo not given)
logD [7]: 3.16 | inhibition in vivo at 1 mg/kg/day (Rattus norvegicus [8]): 53% | pIC50 [3]: 7.59

Compound: O=C1C[C@@]2(C(=O)N1)C(=O)N(Cc1ccc(Br)cc1F)C(=O)c1ccc(F)cc12
half-life [1]: 30 min | ED50 (Rattus norvegicus [2]): 0.09 mg/kg | pIC50 [3]: 8.05

Compound: O=C1CC2(C(=O)N1)C(=O)N(Cc1ccc(Br)cc1F)C(=O)c1cc(Cl)ccc12 (stereo not given)
inhibition in vivo at 0.6 mg/kg/day (Rattus norvegicus [4]): 63% | inhibition (Rattus norvegicus [27]): inactive | logD [7]: 3.51 | pIC50 [3]: 7.48

Compound: COc1ccc2c(C(=S)N(C)CC(=O)O)cccc2c1C(F)(F)F [TOLRESTAT]
ED50 (Rattus norvegicus [20]): 1.9 mg/kg/day | ED50 (Rattus norvegicus [22]): 6.4 mg/kg/day | pIC50 [23]: 7.57 | ED50 (Rattus norvegicus [28]): 4.5 mg/kg/day | ED50 (Rattus norvegicus [29]): 28 mg/kg/day | ED50 (Rattus norvegicus [25]): 128 mg/kg/day | ED50 (Rattus norvegicus [26]; [32]): 3.8 mg/kg/day

Compound: CN1C(=O)c2ccc(C(F)(F)F)cc2C2(CC(=O)NC2=O)C1=O (stereo not given)
inhibition [5]: 46% | inhibition [6]: 64% | inhibition in vivo at 0.9 mg/kg/day (Rattus norvegicus [30]): 20% | inhibition in vivo at 0.9 mg/kg/day (Rattus norvegicus [31]): 38%

Continued, in another order:

half-life [1]: 30 min | pIC50 [3]: 7.49
Compound: O=C1C[C@]2(C(=O)N1)C(=O)N(Cc1ccc(Br)cc1F)C(=O)c1ccc(F)cc12
ED50 (Rattus norvegicus [2]): 0.15 mg/kg

inhibition [5]: 43% | inhibition [6]: 85% | logD [7]: 0.8
Compound: CN1C(=O)c2ccc(Br)cc2C2(CC(=O)NC2=O)C1=O (stereo not given)
inhibition in vivo at 1 mg/kg/day (Rattus norvegicus [8]): 54%

IC50 [9]: Not Active | IC50 [10]: Not Active
Compound: CON1C(=O)c2ccccc2C2(CC(=O)NC2=O)C1=O (stereo not given)

inhibition [5]: 43% | inhibition [6]: 72% | logD [7]: 0.58
Compound: CN1C(=O)c2ccc(Cl)cc2C2(CC(=O)NC2=O)C1=O (stereo not given)
inhibition in vivo at 0.5 mg/kg/day (Rattus norvegicus [11]): 54% | inhibition in vivo at 1.1 mg/kg/day (Rattus norvegicus [12]): 33% | inhibition in vivo at 1.1 mg/kg/day (Rattus norvegicus [13]): 75% | inhibition in vivo at 3 mg/kg/day (Rattus norvegicus [14]): 59%

logD [7]: 2.81 | pIC50 [23]: 7.57 | pIC50 [3]: 7.85
Compound: O=C1CC2(C(=O)N1)C(=O)N(Cc1ccc(Br)cc1F)C(=O)c1ccc(F)cc12 (stereo not given)
ED50 (Rattus norvegicus [20]): 0.25 mg/kg/day | inhibition (Rattus norvegicus [21]): inactive | inhibition in vivo at 0.5 mg/kg/day (Rattus norvegicus [11]): 83% | ED50 (Rattus norvegicus [22]): 0.3 mg/kg/day | inhibition in vivo at 4 mg/kg/day (Rattus norvegicus [24]): 95% | ED50 (Rattus norvegicus [25]): 19 mg/kg/day | ED50 (Rattus norvegicus [26]): 0.1 mg/kg/day | ED50 (Rattus norvegicus [26]; [32]): 0.09 mg/kg/day
